Results collected from several papers.
ADRA2A: Alpha-2A adrenergic receptor (ADRA2A, Homo sapiens, UniProt P08913)
CA2: Carbonic anhydrase 2 (CA2, Homo sapiens, UniProt P00918)
CA1: Carbonic anhydrase 1 (CA1, Homo sapiens, UniProt P00915)

Cc1cc(Oc2ncccc2CN2CCN(c3ccc(Cl)cc3)CC2)ccc1-c1c(C)c(=O)[nH]c(=O)n1C
Ki (ADRA2A; ligand displacement; radioligand): 576 nM

CC(C)(C(=O)O)c1ccc(C(O)CCCN2CCC(C(O)(c3ccccc3)c3ccccc3)CC2)cc1 (stereo not drawn)
Ki (CA2; enzyme activity; inhibitor; absorbance): 17900 nM

Cc1cc(Oc2ncccc2CN2CCN(c3ccccc3C)CC2)ccc1-c1c(C)c(=O)[nH]c(=O)n1C
Ki (ADRA2A; ligand displacement; radioligand): 59.4 nM

O=c1[nH]c(=O)n([C@H]2C[C@H](O)[C@@H](CO)O2)cc1/C=C/Br
Ki (CA1; enzyme activity; inhibitor): 8390 nM

Cc1cc(Oc2ncccc2CN2CCN(c3ccccc3O)CC2)ccc1-c1c(C)c(=O)[nH]c(=O)n1C
Ki (ADRA2A; ligand displacement; radioligand): 57 nM

Cc1ccc(C(=O)Nc2nnc(S(N)(=O)=O)s2)cc1
Ki (CA2; enzyme activity; inhibitor; stopped-flow): 21.1 nM

CC1=C(/C=C/C(C)=C/C=C/C(C)=C\C(=O)O)C(C)(C)CCC1
Ki (CA2; enzyme activity; inhibitor; absorbance): 6900 nM

C#CCOC(=O)c1ccc(=O)oc1
Ki (CA1; enzyme activity; inhibitor; stopped-flow): > 100000 nM

NS(=O)(=O)c1cnc(NC(=O)CC2CCCCC2)s1
Ki (CA1; enzyme activity; inhibitor; stopped-flow): 1580 nM

O=C(Oc1ccc(-c2ccccc2)cc1)c1ccc(=O)oc1
Ki (CA1; enzyme activity; inhibitor; stopped-flow): > 100000 nM

NS(=O)(=O)c1nnc(NC(=O)C2CCC3(CCCCC3)C2)s1 (stereo not drawn)
Ki (CA1; enzyme activity; inhibitor; stopped-flow): 220 nM

O=C(Oc1ccc(Br)cc1)c1ccc(=O)oc1
Ki (CA1; enzyme activity; inhibitor; stopped-flow): > 100000 nM

Cc1cc(Oc2ncccc2CN2CCN(Cc3ccccc3Cl)CC2)ccc1-c1c(C)c(=O)[nH]c(=O)n1C
Ki (ADRA2A; ligand displacement; radioligand): 81.2 nM

NS(=O)(=O)c1nnc(NC(=O)C2CCC3(CCCC3)CC2)s1
Ki (CA2; enzyme activity; inhibitor; stopped-flow): 59.4 nM

O=C(NCc1cn(-c2ccc(Cl)cc2)nn1)c1ccc(=O)oc1
Ki (CA1; enzyme activity; inhibitor; stopped-flow): > 100000 nM

Cc1ccc(CCC(=O)Nc2nnc(S(N)(=O)=O)s2)cc1
Ki (CA2; enzyme activity; inhibitor; stopped-flow): 11.8 nM

COc1cc(C)c(/C=C/C(C)=C/C=C/C(C)=C/C(=O)O)c(C)c1C
Ki (CA2; enzyme activity; inhibitor; absorbance): 7940 nM

COc1ccc(-n2cc(COC(=O)c3ccc(=O)oc3)nn2)cc1
Ki (CA1; enzyme activity; inhibitor; stopped-flow): > 100000 nM

CCOC(=O)N1CCC(=C2c3ccc(Cl)cc3CCc3cccnc32)CC1
Ki (CA1; enzyme activity; inhibitor): 8090 nM

Cc1cc(Oc2ncccc2CN2CCN(c3c(C)cccc3C)CC2)ccc1-c1c(C)c(=O)[nH]c(=O)n1C
Ki (ADRA2A; ligand displacement; radioligand): 731 nM

CN(C/C=C/C#CC(C)(C)C)Cc1cccc2ccccc12
Ki (CA2; enzyme activity; inhibitor; absorbance): 20300 nM

Cc1cc(Oc2ncccc2CN2CCN(c3ccccc3C#N)CC2)ccc1-c1c(C)c(=O)[nH]c(=O)n1C
Ki (ADRA2A; ligand displacement; radioligand): 128 nM

O=C(O)COCCN1CCN(C(c2ccccc2)c2ccc(Cl)cc2)CC1 (stereo not drawn)
Ki (CA1; enzyme activity; inhibitor): 9900 nM

Cc1cc(Oc2ncccc2CN2CCN(c3ccc(Br)cc3)CC2)ccc1-c1c(C)c(=O)[nH]c(=O)n1C
Ki (ADRA2A; ligand displacement; radioligand): 841 nM

C[C@H]1c2cccc(O)c2C(=O)C2=C(O)[C@]3(O)C(=O)C(C(N)=O)=C(O)[C@@H](N(C)C)[C@@H]3[C@@H](O)[C@@H]21
Ki (CA1; enzyme activity; inhibitor): 8510 nM

Cc1cc(Oc2ncccc2CN2CCN(c3ccccc3C(F)(F)F)CC2)ccc1-c1c(C)c(=O)[nH]c(=O)n1C
Ki (ADRA2A; ligand displacement; radioligand): 175 nM

OC1CCN(c2ccc(/C=N/NC(=S)Nc3cccc(Cl)c3Cl)cc2)CC1
Ki (CA2; enzyme activity; inhibitor): 271 nM
